Screening data as filed in PubChem BioAssay.
SENP7 inh: blocks the human protease SENP7. Q9BQF6. recombinant SENP7, Z-RLRGG-aminoluciferin luminescence, 40 min. inhibition, % at 5 µM. 330,000 compounds, 1.5% hits;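 active = inhibition above about 50% at the single test dose, limit read from the data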;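 also: plate controls were DMSO with enzyme for no effect and no enzyme buffer wells for full effect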
Target sequence (Q9BQF6 706-1050 limits assumed): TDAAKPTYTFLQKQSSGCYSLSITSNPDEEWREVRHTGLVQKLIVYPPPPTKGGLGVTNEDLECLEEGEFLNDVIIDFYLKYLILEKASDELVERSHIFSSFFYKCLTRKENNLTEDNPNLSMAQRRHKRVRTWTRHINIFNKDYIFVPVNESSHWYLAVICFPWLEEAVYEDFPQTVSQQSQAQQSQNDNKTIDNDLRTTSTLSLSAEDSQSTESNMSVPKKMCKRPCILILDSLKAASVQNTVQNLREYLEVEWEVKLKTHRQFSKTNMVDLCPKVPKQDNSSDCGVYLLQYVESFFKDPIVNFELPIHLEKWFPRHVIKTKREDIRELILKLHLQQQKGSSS
SENP1 inh: SENP1 (human) catalytic domain inhibition. Q9P0U3. recombinant SENP1 catalytic domain, CyPet-SUMO1-YPet FRET cleavage. inhibition, % at 10 µM. 360,000 compounds, 0.21% hits. AID 624204;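 active = inhibition at least 30% at 10 µM, raw YFP signal under a set limit, fluorescence ratio 0.5 to 1.5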;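 also: 0% = enzyme with DMSO and 100% = no enzyme wells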
Target sequence (Q9P0U3 419-644 limits assumed): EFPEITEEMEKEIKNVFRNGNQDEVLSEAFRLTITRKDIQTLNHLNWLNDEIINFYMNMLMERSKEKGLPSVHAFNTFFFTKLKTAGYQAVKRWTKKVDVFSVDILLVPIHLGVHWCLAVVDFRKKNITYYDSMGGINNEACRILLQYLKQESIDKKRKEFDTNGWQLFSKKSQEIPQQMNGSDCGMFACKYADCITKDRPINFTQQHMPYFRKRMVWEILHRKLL
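Material – human SENP1 catalytic domain · Input – SENP1 enzyme, 20 pM final · Compound dosing – single concentration of 10 µM compound, 0.5% DMSO final · Timing – enzyme reaction for 50 min at room temperature, dark · Measured by – FRET fluorescence in CFP and YFP emission channels · Control set – no-enzyme wells low, DMSO-plus-enzyme wells high control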
Platelet DG rel: modulates dense granule release in human platelets; human platelet-rich plasma, SFLLRN dense granule ATP release, luminescence; inhibition, %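 (compounds screened at 7.5 µM in platelet-rich plasma)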; 300,000 compounds, 0.22% hits;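 active = mean replicate score, as percent of positive control, at or above 50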
SENP6 inh: inhibitors of human SENP6 protease; Q9GZR1; Recombinant SENP6 catalytic domain, aminoluciferin luminescence; inhibition, % at 10 µM; 330,000 compounds, 1.8% hits; AID 2599;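 active = inhibition above about 50% at the single tested dose, limit read from the data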;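 also: plate controls were DMSO wells with enzyme for no effect and DMSO wells lacking enzyme for full effect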
SENP8 block-1: SENP8 (human) protease inhibition; recombinant SENP8, Nedd8 substrate fluorescence; Q96LD8; 360,000 compounds, 0.64% hits; inhibition, % at 20 µM; in the data active = inhibition mostly above about 40%, no sharp cut-off; inactive = mostly below about 27%
SENP8 block-2: SENP8 protease inhibition. Q96LD8. purified SENP8, Z-RLRGG-aminoluciferin cleavage, luminescence. inhibition, % at 10 µM. 330,000 compounds, 1.2% hits; in the data active = inhibition above about 50%
SENP1 inh conf: confirmation of human SENP1 SUMO protease inhibitors; recombinant SENP1, CyPet-SUMO1-YPet FRET cleavage; AID 651678; 520 compounds, 34% hits; shares compounds with SENP1 inh; inhibition, % at 10 µM; in the data active = inhibition mostly above about 35%, no sharp cut-off; inactive = mostly below about 32%;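 also: 0% = enzyme with DMSO and 100% = no enzyme control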
SENP1 kin conf: confirmation of human SENP1 SUMO protease inhibitors, kinetic | recombinant SENP1, CyPet-SUMO1-YPet FRET kinetic cleavage | shares compounds with SENP1 inh | 520 compounds, 26% hits | inhibition, % at 10 µM; in the data active = inhibition mostly above about 32%, no sharp cut-off; inactive = mostly below about 29%;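 also: 0% = DMSO with enzyme and 100% = no enzyme substrate only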
Starred values were filed as active, the others as inactive. An excerpt weighted towards active compounds, which were near 2.6% of everything screened.

What do the screens show for `CCN(CC)CCNc1ccc(CO)c2oc3ccccc3c(=O)c12`?
SENP1 inh: 46.8*; SENP8 block-1: 17.0; SENP1 inh conf: 48.0*; SENP1 kin conf: 39.5*

Results for O=C(CCN1C(=O)/C(=C/c2ccccc2F)SC1=S)NCCCN1CCOCC1 ?
SENP7 inh: -4.6; SENP1 inh: 1.7; Platelet DG rel: -1.9; SENP6 inh: -13.9; SENP8 block-1: 9.4; SENP8 block-2: -5.1

Results for Cc1ccc(-c2csc3nc(-c4ccncc4)[nH]c(=O)c23)cc1 ?
SENP7 inh: -7.3; SENP1 inh: 43.1*; Platelet DG rel: 19.8; SENP6 inh: -11.0; SENP8 block-1: -418.3; SENP8 block-2: -7.7; SENP1 inh conf: 40.4*; SENP1 kin conf: 31.4

What do the screens show for `Cc1cc(N2CCN(c3nc(-c4ccc([N+](=O)[O-])cc4)cs3)CC2)c2ccccc2n1`?
SENP7 inh: -0.3; SENP1 inh: 45.3*; Platelet DG rel: -23.3; SENP6 inh: 1.7; SENP8 block-1: 9.8; SENP8 block-2: 9.9; SENP1 inh conf: 15.4; SENP1 kin conf: 13.7

What do the screens show for `O=C(NCC(F)(F)F)c1ccc(S(=O)(=O)Nc2ccccc2N2CCCC2)cc1`?
SENP7 inh: 6.3; SENP1 inh: 30.3*; SENP6 inh: 11.4; SENP8 block-1: 7.9; SENP8 block-2: 6.1; SENP1 inh conf: -1.8; SENP1 kin conf: -7.0

Results for COc1cccc(-c2c(C(=O)N/N=C/c3ccc(C)s3)nnn2-c2nonc2N)c1 ?
SENP7 inh: 4.0; SENP1 inh: 0.5; Platelet DG rel: 24.2; SENP6 inh: 7.0; SENP8 block-1: -74.5; SENP8 block-2: -3.8

What do the screens show for `CC(C)(C)/C(O)=C/c1nc2ccccc2[nH]c1=O`?
SENP7 inh: -4.4; SENP1 inh: -69.4; Platelet DG rel: -15.4; SENP6 inh: -7.3; SENP8 block-1: -14.5; SENP8 block-2: 3.9

Results for CCOC(=O)c1c(=O)n(O)c2ccc(C)cc2[n+]1[O-] ?
SENP7 inh: -1.7; SENP1 inh: 46.9*; Platelet DG rel: -0.7; SENP6 inh: -10.1; SENP8 block-1: 9.9; SENP8 block-2: -9.6; SENP1 inh conf: 9.6; SENP1 kin conf: 9.5

How did CC(C)c1nc2cc(C(=O)N(C)C3CCOCC3)ccc2o1 do in these assays?
SENP7 inh: -3.9; SENP1 inh: 4.3; Platelet DG rel: -6.6; SENP6 inh: 11.1; SENP8 block-1: 6.0; SENP8 block-2: 3.9

How did O=C(Nc1ccc2nsnc2c1)N1CCCCC1 do in these assays?
SENP7 inh: 1.1; SENP1 inh: 30.7*; Platelet DG rel: 1.7; SENP6 inh: 13.5; SENP8 block-1: inactive; SENP8 block-2: 2.5; SENP1 inh conf: -7.8; SENP1 kin conf: -6.0

How did COc1ccc2c(c1)c1nc3ccccc3nc1n2CCn1c(=O)oc2ccccc21 do in these assays?
SENP7 inh: 0.3; SENP1 inh: 53.8*; Platelet DG rel: 3.1; SENP6 inh: -7.7; SENP8 block-1: 22.4; SENP8 block-2: -1.9; SENP1 inh conf: 130.6*; SENP1 kin conf: 83.0*

Results for Cc1[nH]n(-c2ccc([N+](=O)[O-])cc2)c(=O)c1C=NCC1CCCO1 (stereo not given) ?
SENP7 inh: -0.4; SENP1 inh: 0.3; Platelet DG rel: 0.0; SENP6 inh: 12.8; SENP8 block-1: 12.6; SENP8 block-2: 13.7

Results for Cc1ccc(C(=O)CCC(=O)NC2CCCC(C)C2C)cc1 (stereo not given) ?
SENP7 inh: -3.2; SENP1 inh: 0.0; Platelet DG rel: -4.0; SENP6 inh: -17.5; SENP8 block-1: 1.4; SENP8 block-2: -5.7

Results for CCOC(=O)/C=C/c1cccc(C)c1O ?
SENP1 inh: 32.3*; SENP8 block-1: -112.8; SENP1 inh conf: 17.2; SENP1 kin conf: 36.5*

What do the screens show for `CCOC(=O)C(C)Sc1nc(-c2cccs2)ccc1C#N` (stereo not given)?
SENP7 inh: -0.8; SENP1 inh: -19.4; Platelet DG rel: -8.7; SENP6 inh: -11.1; SENP8 block-1: -286.0; SENP8 block-2: 9.2

Results for COc1ccc(C(NC(C)=O)c2cc(Cl)c3cccnc3c2O)cc1 (stereo not given) ?
SENP7 inh: -2.9; SENP1 inh: -0.8; Platelet DG rel: -0.2; SENP6 inh: 7.3; SENP8 block-1: 21.5; SENP8 block-2: 6.3

How did CC1(C)Cc2c(sc3nc(-c4cc5ccccc5o4)n(N)c(=O)c23)CO1 do in these assays?
SENP7 inh: -5.4; SENP1 inh: -22.2; Platelet DG rel: -5.9; SENP6 inh: -0.6; SENP8 block-1: -272.9; SENP8 block-2: -13.5

Results for Cc1ccc(NS(=O)(=O)c2cccc(C(=O)NNC(=O)NC3CCCCC3)c2)c(C)c1 ?
SENP7 inh: 10.3; SENP1 inh: 0.7; Platelet DG rel: 3.7; SENP6 inh: 11.6; SENP8 block-1: 20.5; SENP8 block-2: 5.1

How did CCOC(=O)CCc1c(C)nc(SCCN2CCCC2)c(C#N)c1C do in these assays?
SENP7 inh: 4.4; SENP1 inh: -45.9; Platelet DG rel: 0.5; SENP6 inh: 1.0; SENP8 block-1: -21.4; SENP8 block-2: 3.2

Results for Cc1ccccc1NC(=O)c1c(C)[nH]c(=S)c(C#N)c1-c1ccc(Cl)cc1 ?
SENP7 inh: 9.8; SENP1 inh: 50.2*; Platelet DG rel: -6.5; SENP6 inh: -1.2; SENP8 block-1: 11.7; SENP8 block-2: 0.6; SENP1 inh conf: 5.0; SENP1 kin conf: 8.2

How did Cn1c2ccccc2c2cc(C(=O)OCC(=O)N3CC(=O)Nc4ccccc43)sc21 do in these assays?
SENP7 inh: 1.5; SENP1 inh: 35.1*; Platelet DG rel: 6.5; SENP6 inh: -7.9; SENP8 block-1: -253.7; SENP8 block-2: 5.1; SENP1 inh conf: 15.2; SENP1 kin conf: 28.2

What do the screens show for `Cc1ccc2c(c1)-c1c(ssc1=S)C(C)(C)N2C(=O)c1ccco1`?
SENP7 inh: -1.5; SENP1 inh: -0.8; Platelet DG rel: -8.3; SENP6 inh: -14.7; SENP8 block-1: 37.8; SENP8 block-2: -2.2

Results for CCCOC(=O)Nc1nc2ccccc2o1 ?
SENP7 inh: -4.8; SENP1 inh: 30.4*; Platelet DG rel: -4.4; SENP6 inh: -16.3; SENP8 block-1: 10.4; SENP8 block-2: -15.6; SENP1 inh conf: 1.9; SENP1 kin conf: 2.7

What do the screens show for `COc1ccc(C(=O)N[C@H](C(=O)Nc2nc3ccccc3[nH]2)C(C)C)cc1`?
SENP7 inh: 5.2; SENP1 inh: -1.4; Platelet DG rel: -4.1; SENP6 inh: -20.8; SENP8 block-1: 7.3; SENP8 block-2: 4.6

How did CCOC(=O)c1sc2cc([N+](=O)[O-])cc(SCC(=O)OC)c2c1N do in these assays?
SENP7 inh: 11.5; SENP1 inh: 65.5*; Platelet DG rel: -9.8; SENP6 inh: -9.5; SENP8 block-1: 23.3; SENP8 block-2: 5.3; SENP1 inh conf: 24.8; SENP1 kin conf: 2.2

Results for CC1(C)c2ssc(=S)c2-c2ccccc2N1C(=O)c1ccco1 ?
SENP7 inh: -0.8; SENP1 inh: 32.2*; Platelet DG rel: 0.8; SENP6 inh: -7.9; SENP8 block-1: 34.3; SENP8 block-2: -7.7; SENP1 inh conf: 3.7; SENP1 kin conf: 9.0
